M5 PAM – human M5 muscarinic receptor positive allosteric modulators, primary screen, CHO-K1 cells, Fluo-8 calcium fluorescence; Muscarinic acetylcholine receptor M5 (Homo sapiens), P08912; CHO-K1 hM5, ACh EC20 PAM; 0% = ACh EC20, 100% = ACh EC100; activation, % at 3 µM; 0.3% of 360,000 active; AID 624038, 2012;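 active = activation above the run cutoff, the mean activation of all test compounds plus 3 SD, cut at about 18% in these data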
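System: CHO-K1 cell line with stable human muscarinic M5 receptor expression | Also added: EC20 acetylcholine as agonist stimulus | Compound: One concentration, 3 µM final (nominal) | Timing: Fluo-8 loading 80 min at 37 °C plus 30 min room temperature | Measured by: Fluo-8 calcium dye fluorescence, kinetic read | Read-out basis: % activation, ACh-normalized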
M5 antag – human M5 muscarinic receptor antagonists, primary screen, CHO cells, Fluo-8 calcium fluorescence; 0.59% of 360,000 active; CHO-hM5 cells, ACh EC80; AID 624040, 2012; inhibition, % at 3 µM;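 active = inhibition above a per-plate cutoff, the mean of that plate's test compounds plus 3 SD, cut at about 27% in these data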
M4 antag – human M4 muscarinic receptor antagonists, primary screen, CHO cells, Fluo-8 calcium fluorescence; Muscarinic acetylcholine receptor M4 (Homo sapiens), P08173; CHO-hM4 cells, ACh EC80; inhibition, % at 3 µM; 0.73% of 360,000 active; AID 624125, 2012;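 active = inhibition above its plate's cutoff, the mean inhibition of sample wells plus 3 SD, cut at about 27% in these data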
Target sequence (P08173 whole entry, looked up): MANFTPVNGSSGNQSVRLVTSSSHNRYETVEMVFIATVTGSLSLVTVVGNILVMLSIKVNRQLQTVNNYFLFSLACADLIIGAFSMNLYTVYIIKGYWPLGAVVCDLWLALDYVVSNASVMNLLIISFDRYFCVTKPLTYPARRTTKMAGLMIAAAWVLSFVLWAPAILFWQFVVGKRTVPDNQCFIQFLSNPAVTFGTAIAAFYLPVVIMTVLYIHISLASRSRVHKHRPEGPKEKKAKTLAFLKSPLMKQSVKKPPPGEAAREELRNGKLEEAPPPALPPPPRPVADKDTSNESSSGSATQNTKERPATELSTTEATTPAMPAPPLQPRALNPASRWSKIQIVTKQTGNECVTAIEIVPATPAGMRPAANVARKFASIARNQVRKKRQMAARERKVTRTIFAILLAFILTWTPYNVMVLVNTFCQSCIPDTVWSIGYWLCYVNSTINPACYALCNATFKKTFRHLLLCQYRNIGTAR
CHRM5 agonist – human M5 muscarinic receptor agonists, primary screen, CHO-K1 cells, Fluo-8 calcium fluorescence; Muscarinic acetylcholine receptor M5 (Homo sapiens), P08912; 0.19% of 360,000 active; activation, % at 3 µM; CHO-K1 hM5 cells; 0% DMSO wells, 100% maximal acetylcholine response;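 active = activation above the run's mean over test compounds plus 3 SD, cut at about 23% in these data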;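 note: signal is peak over basal fluorescence ratio across the kinetic read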
CHRM4 agonist – human M4 muscarinic receptor agonists, primary screen, CHO-K1 cells, Fluo-8 calcium fluorescence; 0.14% of 360,000 active; Muscarinic acetylcholine receptor M4 (Homo sapiens), P08173; CHO-K1 hM4/Gqi5; vehicle 0%, full acetylcholine response 100%; activation, % at 3 µM;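 active = activation above the run mean over all test wells plus 3 SD, cut at about 32% in these data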;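 note: peak over basal fluorescence ratio per well then scaled between controls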
CHRM4 PAM – human M4 muscarinic receptor positive allosteric modulators, primary screen, CHO-K1 cells, Fluo-8 calcium fluorescence; 0.4% of 360,000 active; CHO-K1 hM4/Gqi5, ACh EC20; 0% = ACh EC20, 100% = maximal ACh; AID 624126, 2012; activation, % at 3 µM; Muscarinic acetylcholine receptor M4 (Homo sapiens), P08173;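 active = activation above its plate's cutoff, the mean activation of sample wells plus 3 SD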
Large screens that a line does not name were inactive. A selection: hits, their analogues and other compounds. The true share with any hit is near 1.8%.

COC(=O)c1cnc(Oc2c(Cl)cc(N)cc2Cl)cc1C(F)(F)F	M5 PAM 19
O=C(C[C@H]1C/C=C\CC[C@H](Cc2ccc(F)cc2)C(=O)OC[C@H]2CCCN2C1=O)NCCO	none
CCOC(=O)[C@]12CCCC=C1N(Cc1ccc(Cl)cc1Cl)C(=O)[C@H](CC(=O)N1CCOCC1)C2	none
O=C(CN1CCC(NC(=O)Nc2ccccc2-c2ccccc2)CC1)NCc1ccco1	M5 antag 61
Cc1csc(/C(C#N)=N/O)n1	none
COc1ccccc1CNC(=O)Cn1ccsc1=N	none
CN1C(=O)c2cccc3c(Cl)ccc(c23)C1=O	none
Cc1ccc(NC(=O)C2CCCN(S(=O)(=O)c3cccc4nonc34)C2)cc1 (configuration not stated)	M5 antag 29
CC1CCCC(C)N1C(=O)CN1C(=O)C(C)(C)Oc2ccc(C(=O)NC3CCCC3)cc21 (configuration not stated)	M4 antag 26.5
CCOC(=O)c1c(C)[nH]c(C(=O)OCC(=O)Nc2cccnc2Cl)c1C	none
Cc1ccc(Cc2c(-c3ccc(Cl)cc3)nc3ccc(Br)cn23)cc1	none
Cc1sc2ncnc(NCC(O)c3ccc([N+](=O)[O-])cc3)c2c1C (configuration not stated)	M5 antag 36
c1ccc(-c2csc3ncnc(NCc4ccccn4)c23)cc1	none
CN(C)S(=O)(=O)c1cccc(C(=O)Nc2ccc3c(c2)CCC3)c1	none
Cc1ccc(N(CC(=O)NCc2ccco2)C(=O)CCC(=O)Nc2nccs2)cc1	none
C=CCN1C(=O)/C(=C/C=C2/N(CC)c3ccc(S(=O)(=O)N(C)C)cc3N2CC)SC1=S	CHRM5 agonist 24
CCN(CC)C(=O)CSc1ccc(C(F)(F)F)cc1[N+](=O)[O-]	none
Cc1ccccc1C(O)c1cccnc1 (configuration not stated)	none
O=C1c2cccc3c(O)ccc(c23)C(=O)N1c1ccc(Cl)cc1	CHRM5 agonist 32.7, CHRM4 agonist 74.7
CCOC(=O)Cn1c2c(c(=N)c3c1CCC3)CCC2	none
Cn1c(Cc2ccccc2)nnc1SCc1nc2ccccc2c(=O)[nH]1	none
CCOC(=O)C1=C(COC(=O)Cc2ccccc2F)NC(=O)NC1C (configuration not stated)	none
CN(C)CC/C=C1/c2cc(F)ccc2Sc2ccc(Cl)cc21	M5 antag 99, M4 antag 96
CC(=O)Nc1ccc(NC(=O)C(C)OC(=O)/C(C#N)=C/c2ccc(N(C)C)cc2)cc1 (configuration not stated)	M5 antag 61
Cc1ccc(SCC(=O)OCC(=O)N(C)CC(=O)Nc2ccc(F)cc2)cc1C	CHRM5 agonist 50, CHRM4 agonist 52
O=C1CCN(Cc2ccc(O)cc2)CCN1[C@H](CO)c1ccccc1	none
CN(C)CCNc1nc(-c2ccccc2CO)c2sccc2n1	M5 antag 37.0
O=C(CC(c1ccccc1O)N1CCCCC1)N1CCCCC1 (configuration not stated)	M4 antag 77.9
CNc1nc2cc([N+](=O)[O-])c([N+](=O)[O-])cc2nc1NC	M5 antag 30
O=C1C(=O)N(CCCc2ccccc2)c2ccccc21	CHRM5 agonist 26
COc1ccc(N2CCN(CC(=O)N3c4ccccc4CC3C)CC2)cc1 (configuration not stated)	none
COc1ccccc1CNC(=O)Cn1cccc1C(=O)c1ccccc1C	none
COc1ccccc1CCn1cnc(-c2ccc(Br)cc2)c1C(C)C	none
CC(=O)Nc1ccccc1OCC(=O)c1cc(C)n(Cc2cccs2)c1C	M5 antag 29.7
CCc1ccccc1N(CC(=O)N1CCc2ccccc2C1)S(C)(=O)=O	none
OCC1OC(n2cnc3c(NCc4ccco4)ncnc32)C(O)C1O (configuration not stated)	none
O=c1/c(=C/c2ccccc2)sc2nnc(-c3cccs3)n12	M5 PAM 19.1
CN1CCN(C(c2ccccc2)c2ccccc2)CC1	M5 antag 83.2, M4 antag 56.8
CNC(=O)c1cc(Oc2ccc(NC(=O)c3[nH]c(-c4ccccc4)c4c3C(=O)N(C)C4=O)cc2)ccn1	CHRM4 PAM 23.1
CC1CCN(C(=O)COC(=O)c2ccc3c(c2)C(=O)N(Cc2ccco2)C3=O)CC1	none
COc1ccc(NC(=O)c2c(N)cnn2C)cc1	none
Cc1nc2sc(C(c3ccc(Cl)cc3)N3CC(C)OC(C)C3)c(O)n2n1 (configuration not stated)	CHRM4 PAM 16.8
COc1cc(S(=O)(=O)Nc2cccnc2)ccc1Cl	none
CCCCCCCCCCn1c2c(c(=N)c3c1CCC3)CCC2	M5 antag 39, M4 antag 28
C[C@H]1[C@H](c2ccccc2)C[C@@H](C(=O)O)C1(C)C	none
CCn1nc(C(=O)O)c(=O)c2cc3c(cc21)OCO3	M4 antag 34
Cc1ccc(C(=O)NCCn2cc(SCC(=O)Nc3cc(C)on3)c3ccccc32)cc1	CHRM5 agonist 36.0
CC(C)(C)c1ccc(C(=O)NCCC(=O)N2CCC3(CC2)NCCc2[nH]cnc23)cc1	none
COc1ccc(OCC(O)CN2CCC(CN3C(=O)c4cccc5cccc(c45)C3=O)CC2)cc1 (configuration not stated)	M4 antag 27
CC(=O)Nc1cc2c(c([N+](=O)[O-])c1C)C(C)(C)CC2(C)C	none
Cc1c(Cl)sn(-c2ccc(Cl)cc2)c1=O	M4 antag 37.9
CCN(c1ccccc1)S(=O)(=O)c1ccc2c(c1)CC(C)N2C(=O)C1CC1 (configuration not stated)	M5 antag 27
CCC1(CC)NC(=O)N(CC(=O)OCC(=O)Nc2cc(C)ccc2C)C1=O	CHRM4 PAM 18
CC(=O)Nc1ccc(S(=O)(=O)N2CCCC(C(=O)N3CCN(c4ccccc4)CC3)C2)cc1 (configuration not stated)	none
CO/N=C/C(C#N)=C/c1ccc(OC)c(OC)c1	CHRM4 PAM 19.6
CCCCNc1c(-c2ccc(SC(C)CC)c(OC)c2)nc2ccc(C)cn12 (configuration not stated)	M5 antag 37.4, M4 antag 54.6

Compound activity (PubChem)
